According to ChEMBL document CHEMBL1127458, “Synthesis and quantitative structure-activity relationships of anticonvulsant 2,3,6-triaminopyridines” (J Med Chem, 1994):

Organism: Mus musculus
Experiment: Effective dosage for inhibition of maximal electroshock stimulated convulsions
Format: functional
Procedure, shortened: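 Mice (male Carworth Farms #1), groups of at least eight, were given various doses and tested at the previously determined time of peak effect. Protection was defined as abolition of the hind limb tonic extension component of the seizure. Dosing continued until at least two points lay between 0% and 100% protection. The 50% dose and 95% confidence interval were derived by Finney's method.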

Structure (SMILES) | Log 1/ED50
CCOC(=O)Nc1ccc(NCc2ccc(C(F)(F)F)cc2)nc1N.Cl | 4.146
Cl.Nc1nc(NCc2ccc(F)cc2)ccc1NC(=O)OCCCl | 4.46
CC(=O)Nc1ccc(NCc2ccc(F)cc2)nc1N.Cl | 3.567
Cc1noc(C)c1C(=O)Nc1ccc(NCc2ccc(F)cc2)nc1N.Cl | 3.94
CCOC(=O)Nc1ccc(NCc2ccccc2C)nc1N.Cl | 4.872
CCOC(=O)Nc1ccc(NCc2ccccc2O)nc1N.Cl | 3.896
CCOC(=O)Nc1ccc(NCc2ccc(C)cc2C)nc1N.Cl | 4.53
CCOC(=O)Nc1ccc(NCc2ccc(F)cc2F)nc1N.Cl | 4.321
Cl.Nc1nc(NCc2ccccc2)ccc1NC(=O)Oc1ccccc1 | 3.942
CCOC(=O)Nc1ccc(NCc2ccc(NC(C)=O)cc2)nc1N.Cl | 3.487
CCOC(=O)Nc1ccc(NCc2ccc(Cl)cc2)nc1N.Cl | 4.388
CCOC(=O)Nc1ccc(NCc2c(C)cc(C)cc2C)nc1N.Cl | 5.268
Cl.Nc1nc(NCc2ccc(Cl)cc2)ccc1NC(=O)Oc1ccccc1 | 3.507
CCOC(=O)Nc1ccc(NCc2ccc(C(C)=O)cc2)nc1N.Cl | 3.831
CCOC(=O)Nc1ccc(NCc2ccc(C)c(Cl)c2)nc1N.Cl | 4.083
Cl.Nc1nc(NCc2ccc(F)cc2)ccc1N1CCOC1=O | 4.065
C=CCOC(=O)Nc1ccc(NCc2ccc(F)cc2)nc1N | 4.48
CCOC(=O)Nc1ccc(NCc2ccc(F)cc2)nc1N.Cl | 4.13
Cl.Nc1nc(NCc2ccc(F)cc2)ccc1NC(=O)Oc1ccccc1 | 3.724
COC(=O)Nc1ccc(NCc2ccc(F)cc2)nc1N.Cl | 4.11
CCOC(=O)Nc1ccc(NC(C)c2ccc(F)cc2)nc1N.Cl (stereo not given) | 3.938
CCOC(=O)Nc1ccc(NCc2cccc(F)c2)nc1N.Cl | 4.297
CCOC(=O)Nc1ccc(NCc2c(C)cccc2C)nc1N.Cl | 5.01
CCOC(=O)Nc1ccc(NCc2ccccc2)nc1N.Cl | 4.214
CCOC(=O)Nc1ccc(NCc2ccc(S(N)(=O)=O)cc2)nc1N.Cl | 3.572
